Bioassay records deposited in PubChem by several laboratories.
Only a selection was taken, and hits are over-represented in it overall.
HePTP inhibitor = blocks human HePTP tyrosine phosphatase; P35236; recombinant HePTP phosphatase activity, OD absorbance; inhibition, % at 20 µM; 110,000 tested, 0.64% active; in the data active = inhibition above about 50%;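 note: plate controls were vehicle for no effect and reference inhibitor for full effect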
Ecoli WT expand = E. coli BW25113 growth inhibition, expanded screen | OD600 absorbance | growth inhibition, % at 100 µM | 98,000 tested, 0.15% active | AID 710;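 active = growth inhibition above about 50% at one test dose, limit read from the data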;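 note: growth measured after 20 h incubation at 37 °C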
E coli RNAP = blocks E. coli RNA polymerase transcription. P0A8V2. fluorescence transcription assay. inhibition, %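 (tested at 10 µM)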. 62,000 tested, 0.2% active. AID 559; in the data active = inhibition above about 20%;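 note: 0% = enzyme without compound and 100% = no enzyme blank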
Target sequence (P0A8V2 whole entry, looked up): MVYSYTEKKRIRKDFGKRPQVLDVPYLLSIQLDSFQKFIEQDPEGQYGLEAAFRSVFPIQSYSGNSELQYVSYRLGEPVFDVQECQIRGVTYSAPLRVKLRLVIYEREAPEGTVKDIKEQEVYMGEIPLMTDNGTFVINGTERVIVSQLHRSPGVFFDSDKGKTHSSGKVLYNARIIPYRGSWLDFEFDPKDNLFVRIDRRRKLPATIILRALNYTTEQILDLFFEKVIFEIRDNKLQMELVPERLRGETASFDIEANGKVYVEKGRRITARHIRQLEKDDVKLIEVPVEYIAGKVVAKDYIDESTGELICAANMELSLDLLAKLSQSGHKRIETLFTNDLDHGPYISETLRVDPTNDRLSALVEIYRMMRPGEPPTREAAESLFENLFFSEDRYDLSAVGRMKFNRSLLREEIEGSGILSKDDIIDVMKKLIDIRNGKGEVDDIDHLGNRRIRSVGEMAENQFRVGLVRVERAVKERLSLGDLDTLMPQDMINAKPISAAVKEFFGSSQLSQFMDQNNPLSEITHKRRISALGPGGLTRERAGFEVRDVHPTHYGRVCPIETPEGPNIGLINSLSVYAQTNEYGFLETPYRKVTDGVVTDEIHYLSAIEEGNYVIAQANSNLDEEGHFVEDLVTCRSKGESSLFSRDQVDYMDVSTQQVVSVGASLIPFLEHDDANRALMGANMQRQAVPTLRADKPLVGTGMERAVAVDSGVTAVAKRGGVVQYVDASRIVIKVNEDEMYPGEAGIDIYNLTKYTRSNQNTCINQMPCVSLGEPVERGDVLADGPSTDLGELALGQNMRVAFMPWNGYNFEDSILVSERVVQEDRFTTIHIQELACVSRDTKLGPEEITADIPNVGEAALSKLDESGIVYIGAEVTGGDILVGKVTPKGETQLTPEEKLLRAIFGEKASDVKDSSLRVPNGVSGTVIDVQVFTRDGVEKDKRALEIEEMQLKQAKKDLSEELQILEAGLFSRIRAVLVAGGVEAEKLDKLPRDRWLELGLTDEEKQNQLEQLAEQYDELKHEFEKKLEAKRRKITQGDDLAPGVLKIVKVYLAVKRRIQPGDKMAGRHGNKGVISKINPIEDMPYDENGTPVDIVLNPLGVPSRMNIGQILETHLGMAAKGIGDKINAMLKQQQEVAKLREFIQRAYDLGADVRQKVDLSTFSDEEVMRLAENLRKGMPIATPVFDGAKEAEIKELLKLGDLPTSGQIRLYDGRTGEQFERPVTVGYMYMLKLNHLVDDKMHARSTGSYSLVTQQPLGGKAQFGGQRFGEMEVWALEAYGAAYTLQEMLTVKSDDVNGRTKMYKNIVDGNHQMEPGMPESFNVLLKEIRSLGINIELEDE
Ecoli tolC = blocks growth of E. coli BW25113 tolC mutant. 65,000 tested, 2.2% active. OD615. growth inhibition, % at 10 µM (by protocol);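 active = growth inhibition at or above a cutoff equal to the mean over every tested compound plus 3 SD, cut at about 60% in these data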;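 note: growth measured after 20 h incubation at 37 °C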
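Assay system: tolC-deleted E. coli BW25113. Medium: kanamycin-containing LB broth (50 µg/mL). Dosing: 10 µM final, single dose. Timing: bacterial growth with compound for 20 h at 37 °C. Detection: A615 absorbance measurement. Read-out basis: growth inhibition in percent.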
MMP13 inh = inhibitors of human MMP13 | P45452 | MMP-13 fTHP FRET cleavage, Mca fluorescence | inhibition, % at 4 µM | 65,000 tested, 0.07% active;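 active = inhibition above the mean of compound-free control plate wells plus 3 SD, cut at about 14% in these data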;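 note: 0% = DMSO wells and 100% = wells with reference MMP-13 inhibitor after basal subtraction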
AP ELISA ortho = alternative pathway complement inhibition, orthogonal assay; inhibition, % at 5 µM; Human serum alternative complement pathway, LPS-coated ELISA, C3 deposition; tested in compound mixtures; AID 1235; 62,000 tested, 0.08% active;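 active = inhibition above 30% in each of the two pooled mixtures holding the compound, so the lower value exceeds 30%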;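 note: 0% = serum in Mg-EGTA without compound and 100% = EDTA serum blank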
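Assay system: human serum alternative complement pathway, C3 deposition on LPS-coated wells; Dosing: 5 µM per compound in ten-compound mixtures; Detection: Anti-C3 ELISA, OD 450 nm; Buffer or medium: Mg2+-EGTA GVB++ buffer containing human serum at 1:15 dilution; Timing: 1 h at 37 °C; Replication: two different pools per compound.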
An asterisk follows results filed as active; i = inactive; x = no result given; ! = not active in a repeat.

SMILES | HePTP inhibitor | Ecoli WT expand | E coli RNAP | Ecoli tolC | MMP13 inh | AP ELISA ortho
O=C(NCc1ccco1)C(C(=O)c1ccc(F)cc1)n1ccccc1=O (stereo unspecified) | 8 | 8 | 9 | 97* | 3 | 7
CSc1ccc(-c2cc(=O)c3ccccc3o2)cc1 | 6 | -12 | -29 | 61* | i | 13
COc1ccc(CNCc2ccc([N+](=O)[O-])cc2)cc1 | 1 | x | x | x | x | x
Oc1ccccc1-c1cc(-c2ccccc2Cl)[nH]n1 | 4 | 4 | -1 | 100* | 4 | 10
Cc1ccc(OCC(=O)Nc2ccccc2Cl)c(C)c1 | 4 | x | x | x | x | x
O=C(Nc1ccccc1)c1ccc(-c2ccccc2)cc1 | 1 | x | x | x | x | x
CO[C@@]1(NC(=O)Cc2cccs2)C(=O)N2C(C(=O)O)=C(COC(N)=O)CS[C@@H]21 | x | x | x | 100* | x | x
Cc1cc(C)c2[nH]c(=O)c(C(c3nnnn3CC3CCCO3)N3CCCC(C)C3)cc2c1 (stereo unspecified) | -3 | -4 | 4 | 62* | -9 | -15
C=C(C)COc1ccc(-c2[nH]ncc2-c2ccccc2)c(O)c1 | x | 26 | x | x | x | x
O=C(c1ccccc1)c1ccc(C(=O)N2CCN(C(=O)c3ccc(C(=O)c4ccccc4)cc3)CC2)cc1 | 6 | x | x | x | x | x
Cc1cc(/C=N/N2C(=O)c3ccccc3C2=O)c(C)n1-c1ccccc1 | -10 | x | x | x | x | x
CCOc1cc(C(=O)Nc2ccc3c(c2)OCO3)cc(OCC)c1OCC | -6 | x | x | x | x | x
N#C/C(=C\c1ccc(-c2ccccc2)o1)C(=O)Nc1cccc2cccnc12 | -20 | x | x | x | x | x
COc1ccc(CC(=O)Nc2ccccc2Br)cc1OC | 2 | x | x | x | x | x
Cc1ccc(N(CC(=O)Nc2cccc(C)c2)S(=O)(=O)c2cccc3nonc23)cc1 | 20 | -7 | 5 | 62* | -4 | 13
Cc1ccccc1NC(=O)C1C2CC/C=C\CC/C=C/CCC21 (stereo unspecified) | -2 | x | x | x | x | x
O=C(CN(C(=O)CNC(=O)c1ccco1)c1ccc2c(c1)OCO2)NC1CCCCC1 | -5 | 5 | -4 | 6 | -1 | -14
CCCCCCn1c(N2CCN(c3ccccc3)CC2)nc2c1c(=O)n(C)c(=O)n2C | 8 | -23 | 5 | 80* | 0 | 8
O=C(Nc1ccc2c(c1)OCO2)c1ccc(COc2ccc3c(c2)CCC3)o1 | -3 | -1 | 1 | 72* | 1 | -1
C=C(C)COc1ccc(-c2[nH]ncc2-c2ccc(OC)c(OC)c2)c(O)c1 | 0 | 2 | x | 91* | -8 | 8
O=c1n(Cc2ccc(Cl)cc2)c2sc3c(c2c2ncnn12)CCCC3 | 3 | -3 | 13 | 75* | -6 | 5
Cc1cccc(N2CCN(C(=O)c3ccc(NS(=O)(=O)c4c(C)noc4C)cc3)CC2)c1C | -13 | -12 | -17 | 84* | -1 | 4
CC(C)C(c1nnnn1C1CCCC1)N1CCCc2ccccc21 (stereo unspecified) | -6 | -13 | 1 | 74* | -1 | -8
COc1cccc(-c2cc(C(=O)N3CCCc4ccccc43)no2)c1 | 13 | -9 | 0 | 55 | -3 | 19
COc1cc(NC(=O)/C=C/c2ccccc2)cc(OC)c1 | 7 | x | x | x | x | x
SMILES | HePTP inhibitor | Ecoli WT expand | E coli RNAP | Ecoli tolC | MMP13 inh | AP ELISA ortho
Ic1ccc(OCCCCCCN2CCCC2)cc1 | -14 | x | x | x | x | x
Cc1ccc(NC(=O)c2oc3ccc(Cl)cc3c2C)c([N+](=O)[O-])c1 | 4 | x | x | x | x | x
O=C(NCc1ccco1)c1cnn2c1NC(c1ccccc1)CC2C(F)(F)F (stereo unspecified) | 1 | 10 | 5 | 11 | 1 | x
CCCOc1ccc(C(=O)CCc2ccccc2)cc1OCCC | 3 | x | x | x | x | x
Fc1ccc(C(c2ccc(F)cc2)N2CCN(C/C=C/c3ccccc3)CC2)cc1 | 8 | x | 9 | 76* | 7 | 11
COc1ccc(OCC(O)CNc2ccc(Br)cc2)cc1 (stereo unspecified) | -5 | 31 | 0 | 73* | 6 | 5
Cc1cccc(/C(N)=N/OC(=O)COc2ccccc2)c1 | 7 | x | x | x | x | x
Cc1ccc(-c2csc3ncnc(SCC(=O)Nc4nnc(C)s4)c23)cc1 | x | -5 | x | x | x | x
c1ccc(N2CCN(c3ncnc4c3oc3ccccc34)CC2)cc1 | 5 | -15 | 5 | 94* | -12 | 9
COc1ccc(NC(NC(=O)c2ccco2)C(=O)c2ccccc2)cc1 (stereo unspecified) | 0 | x | x | x | x | x
CCOC(=O)c1c(NC(=O)C(C)Oc2ccc(Cl)cc2Cl)sc(C(N)=O)c1C (stereo unspecified) | 3 | x | x | x | x | x
Cc1c(NC(=O)c2ccc3ccccc3n2)c(=O)n(-c2ccccc2)n1C | 3 | x | x | x | x | x
CCCCCC/C(=N/O)c1ccccn1 | -7 | 37 | 8 | 100* | 0 | -13
CCN=C1SC(CC(=O)Nc2ccccc2C(F)(F)F)C(=O)N1CC (stereo unspecified) | 2 | x | x | x | x | x
CC(C)(C)C1(C)OC(O)(C(F)(F)C(F)F)CC1=O (stereo unspecified) | 104* | x | x | x | x | x
CCOC(=O)c1c(NC(=O)c2ccc(C)o2)sc2c1CCCCCC2 | -11 | x | x | x | x | x
O=C(CSc1nnc(Cc2cccs2)n1Cc1ccco1)Nc1cc(Cl)cc(Cl)c1 | 1 | -24 | 11 | 91* | 2 | -10
O=S(=O)(Nc1ccc(-c2nc3ccccc3o2)cc1)c1ccccc1 | 10 | 0 | 1 | 93* | -9 | -6
CC1CC(C)CN(C(=O)CSc2nnc(-c3ccc(Cl)cc3)o2)C1 (stereo unspecified) | -1 | 2 | 6 | 5 | 0 | 26
CCOc1ccc2nc(NC(=O)C(CC)Sc3nc(C)cc(=O)[nH]3)sc2c1 (stereo unspecified) | 9 | -2 | 12 | 67* | 2 | 8
O=C(NCC1CCCO1)c1sc(=S)n2c1[nH]c(=O)c1ccc(C(=O)N3CCCCC3)cc12 (stereo unspecified) | 0 | -9 | 16 | 67* | 4 | 21
O=S(=O)(Nc1cccc2ncccc12)c1cccs1 | -9 | -2 | 1 | 99* | -2 | 2
COc1ccc2[nH]c(=O)c(CN(C(=O)NC3CCCCC3)C3CCCCC3)cc2c1 | 8 | -10 | 3 | 72* | -23 | 10
COc1cc(CC(=O)NCc2ccccn2)cc(OC)c1OC | x | -1 | x | x | x | x
COc1ccc(C(=O)Nc2cc(C(F)(F)F)cc(C(F)(F)F)c2)cc1 | 104* | x | x | x | x | x
COc1ccc(-c2n[nH]c(C(F)(F)F)c2-c2cc3ccccc3o2)c(O)c1 | x | 17 | 7 | 100* | -52 | 7
CN1CCCC1=NC(=S)CN1CCCC1=S | 97* | x | x | x | x | x
COc1ccc(NC(=O)c2cc3c(=O)n(C)c4ccccc4c3n2C)cc1OC | -8 | -3 | 6 | 75* | 6 | 1
CC1=C(C(=O)OC(C)C)C(c2c[nH]c3ccccc23)n2ncnc2N1 (stereo unspecified) | 3 | -4 | 7 | 99* | 4 | 10
FC(F)(F)c1ccc2nnc(-c3cc(Br)ccc3OCc3ccccc3)n2c1 | 55* | x | x | x | x | x
